What was measured:
[1] = tested on: SISO; assay: Cytotoxic activity against human SISO cell line at 20 uM; format: functional
Procedure, shortened: (§1)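 Cells in RPMI-1640 with 10% FCS were seeded (1000 cells/well; KYSE-510 500, LCLC-103H 250), then exposed 24 h later for 96 h. Read-out was crystal violet staining of glutaraldehyde-fixed cells at OD 570 nm. Growth (%) = (OD treated − OD at drug addition)/(OD control − OD at drug addition) × 100.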

[2] = tested on: 5637; assay: Cytotoxic activity against human 5637 cell line at 20 uM expressed as percent growth value; format: functional; procedure, shortened: as §1
[3] = tested on: KYSE-70 cell line; assay: Cytotoxic activity against human KYSE-70 cell line at 20 uM expressed as percent growth value; format: functional; procedure, shortened: as §1
[4] = tested on: 5637; assay: Growth inhibition against human 5637 cell lines; format: functional, cell-based; conditions: Homo sapiens
Procedure, shortened: (§2)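 Cells were grown in RPMI-1640 with 2 g/L NaHCO3 and 10% FCS at 37 °C in 5% CO2, seeded at 1000 cells/well, and dosed 24 h later at five geometric dilutions for 96 h of continuous exposure. Cells were then glutaraldehyde-fixed and stained with crystal violet, with OD read at 570 nm. IC50 was taken from the dose–response data.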

[5] = tested on: LCLC-103H cell line; assay: Growth inhibition against human LCLC-103H cell lines; format: functional, cell-based; conditions: Homo sapiens, LCLC-103H
Procedure, shortened: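 LCLC-103H cells were grown in RPMI-1640 with 2 g/L NaHCO3 and 10% FCS (5% CO2, 37 °C) and plated at 250 cells/well. After 24 h, five geometric dilutions were applied continuously for 96 h. Fixation was with glutaraldehyde, followed by crystal violet staining and OD at 570 nm. IC50 came from the dose–response curves.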

[6] = tested on: TERT-RPE1; assay: Compound was tested for growth inhibition against human h-TERTRPE1 cell lines; format: functional, cell-based; conditions: Homo sapiens, RPE-1
Procedure, shortened: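 The noncancerous hTERT-immortalized epithelial line h-TERT-RPE1 was grown in DMEM/F-12 with 2 g/L NaHCO3 and 10% FCS (37 °C, 5% CO2) and seeded at 1000 cells/well. Substance was added 24 h later at five geometric dilutions for 96 h continuously. The read-out was crystal violet staining after glutaraldehyde fixation, OD 570 nm, with IC50 from dose–response.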

[7] = tested on: RT-4; assay: Growth inhibition against human RT-4 cell lines; format: functional, cell-based; conditions: Homo sapiens, RT-4; procedure, shortened: as §2
[8] = tested on: SISO; assay: Growth inhibition against human SISO cell lines; format: functional, cell-based; conditions: Homo sapiens, SISO; procedure, shortened: as §2
[9] = tested on: DAN-G; assay: Growth inhibition against human DAN-G cell lines; format: functional, cell-based; conditions: Homo sapiens, DAN-G; procedure, shortened: as §2
[10] = tested on: MCF7; assay: Growth inhibition against human MCF-7 cell lines; format: functional, cell-based; conditions: Homo sapiens, MCF7
Procedure, shortened: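 MCF-7 was cultured in RPMI-1640 with 2 g/L NaHCO3, 10% FCS, 1 mM pyruvate, MEM salts and amino acids. Plating was 1000 cells/well, then after 24 h, 96 h of continuous exposure at five geometric dilutions. Crystal violet staining of glutaraldehyde-fixed cells was read at 570 nm, and IC50 was derived from the dose–response data.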

[11] = tested on: KYSE-70 cell line; assay: Growth inhibition against human KYSE-70 cell lines; format: functional, cell-based; conditions: Homo sapiens, KYSE-70; procedure, shortened: as §2

For O=[N+]([O-])c1ccc(/C=C/c2nc3ccccc3[nH]2)s1, the Activity [1] was -1.8, the Activity [2] was 0 and the Activity [3] was 0.7. It also gave an IC50 [4] of 0.27 µM, an IC50 [5] of 0.56 µM and an IC50 [6] of 0.21 µM. For the same compound, the IC50 [7] was 0.89 µM.

N#C/C(=C\c1cccc([N+](=O)[O-])c1)c1nc2ccccc2[nH]1 was tested, and the Activity [1] was 54.2, the IC50 [8] was 30.9 µM and the Activity [2] was 14.4. It also gave an Activity [3] of 55.4, an IC50 [4] of 15.2 µM and an IC50 [9] of 15.8 µM. The IC50 [5] was 1.13 µM, the IC50 [10] was 16.4 µM and the IC50 [11] was 22.5 µM. The IC50 [7] was 7.68 µM.

Compound N#C/C(=C\c1cccs1)c1nc2ccccc2[nH]1 has an Activity [1] of 82.4, an IC50 [8] of 25.9 µM and an Activity [2] of 49.3. For the same compound, the Activity [3] was 30.8, the IC50 [4] was 17.8 µM and the IC50 [9] was 15 µM. It also gave an IC50 [5] of 2.5 µM, an IC50 [10] of 11.2 µM and an IC50 [11] of 8.78 µM. It also gave an IC50 [7] of 14.6 µM.

Work on C/C(=C\c1ccc([N+](=O)[O-])s1)c1nc2ccccc2[nH]1 yielded an Activity [1] of -1.3, an IC50 [8] of 3.28 µM and an Activity [2] of 0.5. For the same compound, the Activity [3] was 2.4, the IC50 [4] was 3.65 µM and the IC50 [9] was 3.73 µM. It also gave an IC50 [5] of 0.44 µM, an IC50 [10] of 2.97 µM and an IC50 [11] of 5.11 µM. It also gave an IC50 [7] of 4.67 µM.

Reference: ChEMBL document CHEMBL1148342, “Synthesis, X-ray crystal structures, stabilities, and in vitro cytotoxic activities of new heteroarylacrylonitriles” (J Med Chem, 2004)
